Screening data (PubChem BioAssay)
The list is not random: actives were taken first. Their share in the collection is about 2.4%.
Myeloid diff 2: compounds promoting myeloid differentiation; ER-HoxA9 myeloid progenitors, lysozyme-GFP differentiation, flow cytometry; calls only at 10 µM; 360,000 compounds, 1% hits; AID 624256;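 active means normalized GFP-positive differentiation at or above the plate's own cutoff, the solvent-only control mean plus 3 SD; inconclusive means no clear call, values can overlap the other calls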;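 further: cells exposed to compound for four days before flow analysis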
MT1-MMP act inh: blocks activation of human MT1-MMP; AID 651647; GFP/RFP ratio change, % at 20 µM; 360,000 compounds, 0.061% hits; HT1080 RFP-PRO-GFP cells, GFP/RFP ratio fluorescence, overnight; percent of plate control window, DMSO zero;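 active means GFP/RFP ratio change of at least 30% with cell ATP level not reduced by more than half and red fluorescence within 50% of control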
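Assay system: HT1080 cells carrying an RFP-PRO-GFP reporter | Dosing: Single dose of 20 µM compound, 1% DMSO final | Incubation: Cells overnight before dosing, compound overnight, 37 °C, 5% CO2 | Evaluation: GFP/RFP fluorescence ratio | Control set: DMSO and RFP-L50D-GFP cell wells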
NRP1-CendR mod: alters CendR peptide binding to human NRP-1. FAM-RPARPAR peptide binding to NRP-1, fluorescence polarization. inhibition, % at 25 µM. 360,000 compounds, 0.85% hits. AID 602438;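 active means inhibition or corrected inhibition above about 18%, plus a signal ratio from 0.5 to 1.5, limit read from the data, passing the limit was not always enough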
DAGLB inhibitor: diacylglycerol lipase beta (human) inhibition | Q8NCG7 | HEK293T DAGLB membrane lysate, EnzChek fluorogenic substrate | inhibition, % at 5.17 µM | 340,000 compounds, 0.059% hits; in the data active means inhibition above about 34%;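 further: 0% = enzyme with vehicle and 100% = wells lacking enzyme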
SENP1 inh: inhibitors of human SENP1 SUMO protease catalytic domain; Q9P0U3; recombinant SENP1 catalytic domain, CyPet-SUMO1-YPet FRET cleavage; inhibition, % at 10 µM; 360,000 compounds, 0.21% hits;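 active means inhibition at least 30% at 10 µM, raw YFP signal under a set limit, fluorescence ratio 0.5 to 1.5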;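 further: 0% = enzyme with DMSO and 100% = no enzyme wells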
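Assay system: hSENP1 catalytic domain, recombinant. Amount: SENP1 enzyme, 20 pM final. Schedule: 50 min reaction, RT, dark. Technique: FRET, CFP and YFP emission. Control set: no-enzyme wells low, DMSO-plus-enzyme wells high control.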
MIN6 prolif: induces beta-cell replication in MIN6 cells; MIN6 cells proliferation, ATPlite luminescence, 48 h; cells starved in 0.2% serum; 100% = growth in 10% serum; proliferation, % at 10 µM; 330,000 compounds, 0.29% hits; AID 2380;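 active means compounds whose signal lies at least 3.5 SD above the mean of all wells on their plate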;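 further: 0% = DMSO-treated cells in low-serum medium and 100% = 10% serum control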
Starred values were filed as active, the others as inactive; i = inactive; ? = inconclusive; / = not tested or not shown; + = active, no number; ! = repeats disagree.

SMILES | Myeloid diff 2 | MT1-MMP act inh | NRP1-CendR mod | DAGLB inhibitor | SENP1 inh | MIN6 prolif
COc1cc2c(cc1OC)C(C)N(CCN1C(=O)c3ccccc3C1=O)CC2 (stereo unspecified) | + | 3 | -5 | 1 | 2 | -3
CCOC(=O)N1CCN(/C=C(\C#N)c2nc3ccccc3s2)CC1 | i | -20 | -76 | 1 | -61 | -3
NC(=O)C1=C[C@@H](c2ccc(Br)cc2)C[C@@H](OCc2ccc(CO)cc2)O1 | i | 1 | 7 | 0 | 1 | -2
CC1CN(S(=O)(=O)c2ccc(C(=O)Nc3nnc(-c4ccco4)o3)cc2)CC(C)O1 (stereo unspecified) | i | 1 | -14 | 3 | -1 | -2
COc1ccccc1N(CC(=O)NC1CCCC1)S(=O)(=O)c1ccc(C)cc1 | i | -1 | 10 | -2 | 4 | 0
N#CC1=C(N)N(c2ccc(F)cc2)C2=C(C1c1ccc(O)cc1)S(=O)(=O)CC2 (stereo unspecified) | + | 16 | -185 | 4 | -22 | /
Cc1cc(NC(=O)c2csc([C@@H]3O[C@H](CO)[C@H](O)[C@H](O)[C@H]3O)n2)n(C)n1 | i | -1 | -4 | / | 0 | /
Cc1nn(Cc2ccc(C(=O)NN)cc2)c(C)c1Cl | i | 0 | -2 | -2 | -1 | -3
O=C(N=NC(=O)c1ccc2c(O)n(CC3CCCO3)c(O)c2c1)c1cccnc1 (stereo unspecified) | i | -3 | 3 | -3 | 0 | 1
COc1cccc2c(C)nc(Nc3nc(CSc4nnc(C)s4)cc(=O)[nH]3)nc12 | + | -2 | 1 | 0 | -2 | -4
O=S(=O)(NCCNS(=O)(=O)c1cccs1)c1cccs1 | i | -5 | -8 | 0 | 2 | 0
CCOc1ccc2[nH]c3nc(SCC(=O)OC(C)C)nnc3c2c1 | i | 2 | 5 | -4 | 4 | -1
CC(C)n1c(SCC(=O)N2c3ccccc3Sc3ccccc32)nc2c1c(=O)n(C)c(=O)n2C | + | -7 | 7 | 0 | 0 | /
COC(=O)c1ccc(NC(=S)NCCCn2ccnc2)cc1 | i | 0 | 5 | 3 | 1 | -3
COc1ccc(C)cc1NC(=O)CSc1nc2ccccc2nc1N1CCCC1 | i | -5 | -4 | -2 | -54 | -7
Cc1ccc2oc(C(=O)NCC3CCOCC3)c(C)c2c1 | i | -1 | 26* | 0 | -1 | 1
Cc1ccc(-c2nnn(CCC(=O)N3CCCCC3C)n2)cc1 (stereo unspecified) | i | 0 | 1 | 1 | 2 | 0
COC(=O)N1CCCCC1c1cc(C(=O)N2CCOCC2)no1 (stereo unspecified) | i | 1 | 26* | / | 3 | /
O=C(CS(=O)(=O)c1ccccc1)Nc1nnc(Cc2ccccc2)s1 | i | -3 | -5 | 3 | -4 | -2
CCOc1ccc(S(=O)(=O)N(CC(=O)N/N=C/c2ccc(-c3ccc([N+](=O)[O-])cc3)o2)c2ccccc2)cc1 | + | 2 | -28 | 4 | -18 | 0
C[n+]1cccc2cccc([O-])c21 | i | 1 | 28* | -2 | 2 | /
CC(C)C1=C2CCCCC2NC(=O)N1 (stereo unspecified) | i | -23 | 28* | 1 | -56 | -2
Cc1ccc(Cn2c(NCCc3ccccc3)nc3c2c(=O)n(C)c(=O)n3C)cc1 | + | -14 | -6 | -2 | 1 | -3
CCOc1ccc(/C=c2\sc3nc(-c4ccco4)nn3c2=O)cc1OCC | i | 1 | -32 | 1 | -5 | -3
CN(CC(=O)Nc1ccc(F)cc1)C(=O)COc1ccccc1Cc1ccccc1 | i | / | 6 | -5 | 0 | -5
SMILES | Myeloid diff 2 | MT1-MMP act inh | NRP1-CendR mod | DAGLB inhibitor | SENP1 inh | MIN6 prolif
CCOC(=O)CCC(=O)O[C@H]1[C@H](O[C@@H]2[C@@H](C)[C@H](O[C@H]3C[C@@](C)(OC)[C@@H](O)[C@H](C)O3)[C@@H](C)C(=O)O[C@H](CC)[C@@](C)(O)[C@H](O)[C@@H](C)C(=O)[C@H](C)C[C@@]2(C)O)O[C@H](C)C[C@@H]1N(C)C | + | -8 | 1 | 0 | 0 | /
Cc1ccc(N2C(=O)[C@@H]3[C@H](C2=O)C2CCCN2[C@@H]3C(=O)c2ccccc2)cc1 (stereo partly specified) | i | -63 | -45 | -1 | 77 | 3
C/C(CC(=O)Nc1cc(C)ccn1)=N\NC(=O)c1cccc(F)c1 | + | 1 | 13 | -8 | 0 | 9
CCOC(=O)c1nc(C)nc(Sc2n[nH]c(-c3ccc(C(C)(C)C)cc3)n2)c1C | i | 0 | 0 | -2 | -1 | -3
COc1ccc([C@@H]2[C@@H]3C(=O)N(C(C)(C)C)C(=O)[C@@H]3[C@]3(C)C(=O)N(c4ccccc4)C(=O)N23)cc1 | + | -11 | -6 | -6 | 3 | 9
COc1ccccc1N(C)S(=O)(=O)c1ccc(C(=O)Nc2cccc(Br)c2)cc1 | i | 9 | 27* | -2 | 1 | -5
COc1cc(C(=O)OCC(=O)Nc2c(F)c(F)c(F)c(F)c2F)cc(OC)c1OC | i | -1 | 21* | -5 | 4 | -2
CCCCN1CCNC[C@@H]1Cc1ccc(O)cc1 | + | -7 | 9 | -2 | 0 | -2
Cc1ccccc1C(=O)c1cccn1CC(=O)NCc1ccc2c(c1)OCO2 | i | -6 | 12 | 0 | 1 | -1
CC(C)n1cnc2c(N(C)c3ccccc3)nc(N(CCN(C)C)Cc3ccccc3)nc21 | + | -2 | 11 | -5 | 3 | -8
COc1cc(/C=C2\SC(N3CCC(C)CC3)=NC2=O)ccc1O | i | -24 | -84 | 2 | 63* | -4
CCCCCCSc1ccc([C@H]2N[C@@](Cc3ccccc3)(C(=O)OC)[C@H]3C(=O)N(C)C(=O)[C@@H]23)cc1OC | i | -3 | 28* | -6 | 2 | -4
Nc1ncnc2c1ncn2C1OC(CO)C2OC21 (stereo unspecified) | i | -1 | 24* | / | 1 | /
Nc1ccc(C(=O)O)c(O)c1 | i | -1 | -2 | 0 | -1 | -3
Cc1ccc(C(=O)OCC(=O)N(CC(C)C)c2c(N)n(Cc3ccccc3)c(=O)[nH]c2=O)cc1[N+](=O)[O-] | i | -6 | -1 | 8 | -9 | 0
COc1ccc(-c2ccc3c(c2)[C@@H]2C[C@H](N(C)C(=O)C(C)(C)C)[C@H]([C@H](C)O)C(=O)N2CC3)cc1 | i | -2 | -7 | 0 | -55 | /
Nc1nc(Cl)cc(NCCc2ccccc2)n1 | / | / | / | / | / | 7
CCCC1CC(CSC(=N)N)OC1=O (stereo unspecified) | i | 5 | 27* | -1 | 2 | -2
CCN(CC)CCCN1C=C2C(=O)C(C)(OC(=O)C3CCCC3)C(=O)C(c3ccccc3)=C2C=C1CCCC(=O)OC (stereo unspecified) | i | -9 | 36* | 3 | -22 | -3
CC1(C)OC(c2ccccc2)=C/C(=C/C=C2C(=O)c3ccccc3C2=O)O1 | i | -13 | -74 | 6 | 95* | -3
CCCSc1ccc([C@H]2N[C@@](C)(C(=O)OC)[C@H]3C(=O)N(C)C(=O)[C@@H]23)cc1OC | i | 0 | 28* | 1 | -2 | -4
